In ChEMBL document CHEMBL1150169, “Fatty acid synthase inhibitors from plants: isolation, structure elucidation, and SAR studies” (J Nat Prod, 2002):
Values after ≈ are worked out from the molar mass of the structure shown.

Assays:
Candida albicans = experiment: Antifungal activity against Candida albicans ATCC 90028; assay type: functional, organism-based
[1] = Inhibition of Saccharomyces cerevisiae fatty acid synthase
How it was run: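 Yeast FAS semipurified by 50% ammonium sulfate precipitation of lysate (pH 6.6 phosphate, EDTA, DTT, protease inhibitors), dialyzed, and diluted to 250 mOD/min/mL. Samples preincubated with enzyme 30 min at room temperature, then mixed 1:1 with mix of 1 mM malonyl CoA and NADPH, 40 µM acetyl CoA, and 2 mM DTT. A340 read kinetically; rate over initial 2 min. IC50 from dose-response curves.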

Cryptococcus neoformans = experiment: Antifungal activity against Cryptococcus neoformans ATCC 90113; assay type: functional, organism-based

SMILES	IC50 (Candida albicans) [µg/mL]	IC50 [1] [µg/mL]	IC50 (Cryptococcus neoformans) [µg/mL]
CC1(C)CC[C@]2(C(=O)O)CC[C@]3(C)C(=CC[C@@H]4[C@@]5(C)C[C@@H](O)[C@H](O)[C@@](C)(CO)[C@@H]5CC[C@]43C)[C@@H]2C1 [ARJUNOLIC ACID]	> 50	27.5 (≈ 56.3 µM)	20 (≈ 40.9 µM)
COc1cc(O)c(C(=O)CCc2ccc(O)cc2)c(O)c1 [ASEBOGENIN]	> 50	> 50	> 50
COc1cc2oc(-c3ccccc3)cc(=O)c2c(OC)c1OC [BAICALEIN TRIMETHYL ETHER]	> 50	> 50	> 50
O=c1cc(-c2ccccc2)oc2cc(O)c(O)c(O)c12 [BAICALEIN]	6 (≈ 22.2 µM)	25 (≈ 92.5 µM)	> 50
O=C(O)[C@H]1O[C@@H](Oc2cc3oc(-c4ccccc4)cc(=O)c3c(O)c2O)[C@H](O)[C@@H](O)[C@@H]1O [BAICALIN]	> 50	> 50	> 50
C=C(C)[C@@H]1CC[C@]2(C(=O)O)CC[C@]3(C)[C@H](CC[C@@H]4[C@@]5(C)CC[C@H](O)C(C)(C)[C@@H]5CC[C@]43C)[C@@H]12 [BETULINIC ACID]	> 50	> 50	> 50
COc1ccc(-c2coc3cc(O)cc(O)c3c2=O)cc1 [BIOCHANIN]	> 50	> 50	> 50
C/C=C/C/C=C/CCC(=O)[C@H]1O[C@H]1C(N)=O [CERULENIN]	0.4 (≈ 1.79 µM)	0.15 (≈ 0.672 µM)	0.15 (≈ 0.672 µM)
O=C(O)C[C@@H]1C(=O)O[C@H]2[C@@H]3OC(=O)c4cc(O)c(O)c(O)c4-c4c(cc(O)c(O)c4O)C(=O)OC[C@H]2O[C@@H](OC(=O)c2cc(O)c(O)c(O)c2)[C@@H]3OC(=O)c2cc(O)c(O)c3c2[C@H]1[C@H](O)C(=O)O3 [CHEBULAGIC ACID]	> 50	> 50	> 50
O=C(O)C[C@H]1C(=O)O[C@H]2[C@H](OC(=O)c3cc(O)c(O)c(O)c3)[C@@H](OC(=O)c3cc(O)c(O)c4c3[C@H]1[C@H](O)C(=O)O4)[C@H](OC(=O)c1cc(O)c(O)c(O)c1)O[C@@H]2COC(=O)c1cc(O)c(O)c(O)c1 [CHEBULINIC ACID]	> 50	> 50	> 50
CC1(C)CC[C@]2(C(=O)O[C@@H]3O[C@H](CO)[C@@H](O)[C@H](O)[C@H]3O)CC[C@]3(C)C(=CC[C@@H]4[C@@]5(C)C[C@@H](O)[C@H](O)[C@@](C)(CO)[C@@H]5[C@H](O)C[C@]43C)[C@@H]2C1 [CHEBULOSIDE II]	> 50	> 50	> 50
O=c1oc2c(O)c(O)cc3c(=O)oc4c(O)c(O)cc1c4c23 [ELLAGIC ACID]	> 50	20 (≈ 66.2 µM)	5.5 (≈ 18.2 µM)
C[C@@H]1O[C@@H](Oc2cc3c(=O)oc4c(O)c(O)cc5c(=O)oc(c2O)c3c45)[C@H](O)[C@H](O)[C@H]1O [ESCHWEILENOL C]	> 50	7.5 (≈ 16.7 µM)	> 50
O=c1c(O)c(-c2ccc(O)c(O)c2)oc2cc(O)ccc12 [FISETIN]	> 50	> 50	> 50
O=C1CC(c2ccccc2)Oc2ccccc21 (stereo unspecified) [FLAVANONE]	> 50	> 50	> 50
COc1ccc(-c2coc3cc(O)c(O)cc3c2=O)cc1 [FORMONETIN]	> 50	50 (≈ 176 µM)	> 50

SMILES	IC50 (Candida albicans) [µg/mL]	IC50 [1] [µg/mL]	IC50 (Cryptococcus neoformans) [µg/mL]
O=c1c(O)c(-c2ccccc2)oc2cc(O)cc(O)c12 [GALANGIN]	> 50	> 50	> 50
COc1cc(-c2cc(=O)c3c(O)c(OC)c(OC)c(OC)c3o2)cc(OC)c1OC [GARDENIN]	> 50	> 50	> 50
O=c1c(-c2ccc(O)cc2)coc2cc(O)cc(O)c12 [GENISTEIN]	> 50	> 50	> 50
CC(C)=CCc1c(O)ccc(C(=O)/C=C/c2ccc(O)cc2)c1O [ISOBAVACHALCONE]	2 (≈ 6.17 µM)	> 50	45 (≈ 139 µM)
O=c1c(O)c(-c2ccc(O)cc2)oc2cc(O)cc(O)c12 [KAEMPFEROL]	> 50	50 (≈ 175 µM)	> 50
O=c1cc(-c2ccc(O)c(O)c2)oc2cc(O)cc(O)c12 [LUTEOLIN]	> 50	9 (≈ 31.4 µM)	> 50
O=c1c(O)c(-c2cc(O)c(O)c(O)c2)oc2cc(O)cc(O)c12 [MYRICETIN]	> 50	15 (≈ 47.1 µM)	> 50
O=C1C[C@@H](c2ccc(O)cc2)Oc2cc(O)cc(O)c21 [NARINGENIN]	> 50	> 50	> 50
COc1c(O[C@@H]2O[C@H](CO)[C@@H](O)[C@H](O)[C@H]2O)cc2c(=O)oc3c4c(cc5c(=O)oc1c2c35)OCO4 [NYSSOSIDE]	> 50	> 50	> 50
O=c1c(-c2ccc(O)c(O)c2)coc2cc(O)cc(O)c12 [OROBOL]	> 50	> 50	> 50
O=C(OC[C@H]1O[C@@H](OC(=O)c2cc(O)c(O)c(O)c2)[C@H](OC(=O)c2cc(O)c(O)c(O)c2)[C@@H](OC(=O)c2cc(O)c(O)c(O)c2)[C@@H]1OC(=O)c1cc(O)c(O)c(O)c1)c1cc(O)c(O)c(O)c1 [PENTAGALLOYL GLUCOSE]	> 50	2.8 (≈ 2.98 µM)	> 50
O=c1c(O)c(-c2ccc(O)c(O)c2)oc2cc(O)cc(O)c12 [QUERCETIN]	> 50	12 (≈ 39.7 µM)	> 50
C[C@@H]1O[C@@H](OC[C@H]2O[C@@H](Oc3c(-c4ccc(O)c(O)c4)oc4cc(O)cc(O)c4c3=O)[C@H](O)[C@@H](O)[C@@H]2O)[C@H](O)[C@H](O)[C@H]1O [RUTIN]	> 50	> 50	30 (≈ 49.1 µM)
COc1cc(O)c2c(=O)cc(-c3ccc(O)cc3)oc2c1-c1cc(-c2cc(=O)c3c(O)cc(O)cc3o2)ccc1O [SOTETSUFLAVONE]	> 50	25 (≈ 45.2 µM)	> 50
CC1(C)CC[C@]2(C(=O)O)CC[C@]3(C)C(=CC[C@@H]4[C@@]5(C)C[C@@H](O)[C@H](O)[C@@](C)(CO)[C@@H]5[C@H](O)C[C@]43C)[C@@H]2C1 [TERMINOLIC ACID]	> 50	> 50	> 50
C[C@H]1[C@H](C)CC[C@]2(C(=O)O)CC[C@]3(C)C(=CC[C@@H]4[C@@]5(C)CC[C@H](O)C(C)(C)[C@@H]5CC[C@]43C)[C@H]12 [URSOLIC ACID]	> 50	38 (≈ 83.2 µM)	> 50
